Calls of active or inactive are those of the source. The rule behind the calls is not given here.
Experiments:
[1] = Antiproliferative activity against human HCCLM3 cells assessed as cell viability measured after 72 hrs by MTS method; assay type: functional, cell-based; details: HCCLM3, 72 h
Procedure, shortened: (§1)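 Log-phase cells plated at 5×10^3–6×10^3 per well for 24 h, then given graded compound concentrations in fresh medium for 72 h, five replicate wells. Medium replaced with medium containing 10% MTS, 30 min or more at 37 °C in dark; OD 490 nm read. IC50 by nonlinear regression; mean ± SD of at least three experiments.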

[2] = tested on: BT-474; test: Antiproliferative activity against human BT-474 cells assessed as cell viability measured after 72 hrs by MTS method; assay type: functional, cell-based; details: BT-474, 72 h; procedure, shortened: as §1
[3] = tested on: SK-BR-3; test: Antiproliferative activity against human SK-BR-3 cells assessed as cell viability measured after 72 hrs by MTS method; assay type: functional, cell-based; details: SK-BR-3, 72 h; procedure, shortened: as §1
[4] = tested on: SW480; test: Antiproliferative activity against human SW480 cells assessed as cell viability measured after 72 hrs by MTS method; assay type: functional, cell-based; details: SW480, 72 h; procedure, shortened: as §1
[5] = tested on: PANC-1; test: Antiproliferative activity against human PANC-1 cells assessed as cell viability measured after 72 hrs by MTS method; assay type: functional, cell-based; details: PANC-1, 72 h; procedure, shortened: as §1
[6] = organism: Sus scrofa; test: Inhibition of pig tubulin polymerization at 10 uM measured every minute for 60 mins by microplate reader method
Procedure, shortened: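 Kit assay with porcine tubulin (>97% pure) at 4 mg/mL in PIPES 80 mM, MgCl2 2 mM, EGTA 0.5 mM, pH 6.9, with GTP. Compound at 10 μM final (from 100 μM working solution) preincubated 5 min at 37 °C in a prewarmed plate before cold tubulin mix is added. A340 read every minute for 60 min at 37 °C.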

[7] = target: T1, Tubulin (Homo sapiens) (UniProt P68371+Q9H4B7+P0DPH7+P68366+Q13509+Q71U36+P04350+Q3ZCM7+P07437+P68363+Q9BQE3+Q6PEY2+Q13885+Q9BVA1+Q9BUF5); test: Inhibition of tubulin polymerization in human RKO cells assessed as fragmentation of microtubule at 1 uM measured 24 hrs by DAPI staining based immunoflourescence assay; assay type: cell-based
Procedure, shortened: (§2)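 RKO cells on coverslips (2.5×10^5 per well) incubated overnight, then treated for 24 h at 0.5 or 1 μM, DMSO, or 1 μM comparators. Fixed in cold methanol 10 min, permeabilized with 0.25% Triton X-100, blocked in 1% BSA at 4 °C overnight. Stained with anti-β-tubulin (1:100, 2 h RT) and Alexa Fluor 594 secondary (1:500, 1 h), nuclei with DAPI; imaged by fluorescence microscopy.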

[8] = tested on: RKO; test: Induction of cell cycle arrest in human RKO cells assessed as accumulation of cells in G1 phase at 1 uM measured after 24 hrs by PI staining based flow cytometry method (reference value: 39.54%); assay type: functional
[9] = tested on: SW-620; test: Induction of cell cycle arrest in human SW-620 cells assessed as accumulation of cells in G1 phase at 1 uM measured after 24 hrs by PI staining based flow cytometry method (reference value: 40.06%); assay type: functional
[10] = tested on: SW-620; test: Induction of cell cycle arrest in human SW-620 cells assessed as accumulation of cells in G2 phase at 1 uM measured after 24 hrs by PI staining based flow cytometry method (reference value: 13.83%); assay type: functional
[11] = tested on: PANC-1; test: Induction of cell cycle arrest in human PANC-1 cells assessed as accumulation of cells in G2 phase at 1 uM measured after 24 hrs by PI staining based flow cytometry method (reference value: 3.63%); assay type: functional
[12] = tested on: RKO; test: Induction of apoptosis in human RKO cells assessed as viable cells at 1 uM measured after 24 hrs by PI/Annexin V staining based flow cytometry assay (reference value: 96.6%); assay type: functional; details: read-out: Activity
[13] = tested on: RKO; test: Induction of apoptosis in human RKO cells assessed as late apoptotic cells at 1 uM measured after 24 hrs by PI/Annexin V staining based flow cytometry assay (reference value: 0.81%); assay type: functional
[14] = tested on: RKO; test: Induction of apoptosis in human RKO cells assessed as necrotic cells at 1 uM measured after 24 hrs by PI/Annexin V staining based flow cytometry assay (reference value: 0.01%); assay type: functional
[15] = tested on: SW-620; test: Induction of apoptosis in human SW-620 cells assessed as early apoptotic cells at 1 uM measured after 24 hrs by PI/Annexin V staining based flow cytometry assay (reference value: 2.41%); assay type: functional
[16] = tested on: RKO; test: Induction of apoptosis in human RKO cells assessed as increase in cleaved PARP levels at 0.5 to 1 uM measured after 24 hrs by western blot assay; assay type: functional, cell-based; details: dose 0.5-1 µM
Procedure, shortened: (§3)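 RKO or SW620 cells at 4×10^5–5×10^5 per well treated with 0.5 and 1 µM for 24 h; lysed in SDS loading buffer, boiled, SDS-PAGE, PVDF transfer; probed with anti-Bax or anti-cleaved PARP (1:1000) overnight at 4 °C, HRP secondary, ECL detection; β-actin control.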

[17] = tested on: SW-620; test: Induction of apoptosis in human SW-620 cells assessed as increase in Bax expression at 0.5 to 1 uM measured after 24 hrs by western blot assay; assay type: functional, cell-based; details: dose 0.5-1 µM; procedure, shortened: as §3
[18] = tested on: SW-620; test: Induction of apoptosis in human SW-620 cells assessed as increase in ROS levels at 0.5 uM measured after 24 hrs by DCFH-DA staining based flow cytometry method relative to control; assay type: functional
Procedure, shortened: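 Cells at 5×10^5 per well exposed to 0.25 or 0.5 µM for 24 h, then loaded with 5 µM DCFH-DA in serum-free medium 30 min at 37 °C; washed, harvested, read by flow cytometry (ex 488/em 525 nm). ROS given as ratio of treated to control; at least three experiments.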

[19] = tested on: HUVEC; test: Anti-vascular activity against human HUVEC cells assessed as wound closure at 1 uM measured after 24 hrs by wound closure assay (reference value: 71.8%); assay type: functional
[20] = tested on: SW-620; test: Antitumour activity against human SW-620 cells xenografted in Athymic nude mouse assessed as decrease in tumour growth at 25 mg/kg per two days, po measured after 20 days; assay type: functional; parameters: scale not given: the % may be the effect or the level left; details: time 20 day
Procedure, shortened: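 Nude mice inoculated s.c. in right armpit with 5×10^6 SW620 cells in 125 µL PBS; at about 100 mm³ randomized, n = 6. Dosed orally 25 mg/kg every 2 days for 20 days in DMSO:corn oil 1:9. Tumour volume (L×W²/2) and body weight measured every 2 days; inhibition from final tumour weight vs vehicle.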

[21] = target: T1, Tubulin (Homo sapiens); test: Inhibition of tubulin polymerization in human RKO cells assessed as morphology changed to fusiform at 1 uM measured 24 hrs by DAPI staining based immunoflourescence assay; assay type: cell-based; details: in the assay text read “changed to round from fusiform” for “changed to fusiform”; procedure, shortened: as §2
[22] = tested on: SW-620; test: Induction of cell cycle arrest in human SW-620 cells assessed as reduction in Cyclin B1 expression at 0.5 to 1 uM measured after 24 hrs by western blot assay; assay type: functional, cell-based; details: dose 0.5-1 µM
Procedure, shortened: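 RKO or SW620 cells (4×10^5–5×10^5 per well) exposed to 0.5 or 1 μM or DMSO for 24 h. Lysed in SDS loading buffer, boiled, run on 8–15% SDS-PAGE and moved to PVDF. Blocked in 5% milk, probed overnight at 4 °C with anti-Cdc2 or anti-cyclin B1 (1:1000), β-actin as reference. HRP secondary and ECL detection. Done at least three times.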

IC50 [2] | IC50 [3] | IC50 [4] | IC50 [5] | inhibition [6] | inhibition [7] | SMILES | IC50 [1] | Activity [8] | Activity [9] | Activity [10] | Activity [11] | viability at 1 µM [12] | Activity [13] | Activity [14] | Activity [15] | Activity [16] | Activity [17] | fold change (FC) [18] | Activity [19] | Activity [20] | other results
8.39 µM | 0.143 µM | 3.42 µM | 0.837 µM | Active | Active | COc1ccc(S(=O)(=O)Nc2cccnc2Nc2ccc(O)cc2)cc1 [ABT-751] | 0.671 µM | 0.98% | 37.86% | 17.69% | 64.83% | 88.4% | 1.31% | 0.1% | 8.35% | Active | Active | 1.8 | 18% | 49.3% | inhibition [21]: Active; Activity [22]: Active
1.19 µM | 0.431 µM | 0.338 µM | 0.729 µM | Active | Active | COc1ccc(S(=O)(=O)Nc2cccnc2-c2ccc(C#N)c(F)c2)cc1 | 0.963 µM | 8.75% | 8.05% | 76.28% | 28.01% | 61% | 1.52% | 0.17% | 10.09% | Active | Active | 1.5 | 20.1% | 53.6% | inhibition [21]: Active; Activity [22]: Active

From ChEMBL document CHEMBL4819012, “Discovery of novel 2-aryl-3-sulfonamido-pyridines (HoAns) as microtubule polymerization inhibitors with potent antitumor activities” (Eur J Med Chem, 2021)
